Assays:
Format in all cases: functional, cell-based
P2Y purinoceptor 1 = P2Y purinoceptor 1 (Homo sapiens, UniProt P47900); assay: Agonist activity evaluated as change in the level of cytosolic calcium in 1321N astrocytoma cells infected with a retrovirus encoding the human P2Y1 receptor at 100 uM; IA is inactive
P2Y purinoceptor 4 [1] = molecular target: T1, P2Y purinoceptor 4 (Homo sapiens, UniProt P51582); assay: Agonist activity evaluated as change in the level of cytosolic calcium in 1321N astrocytoma cells infected with a retrovirus encoding the human P2Y4 receptor
T1 sequence (P51582 whole entry): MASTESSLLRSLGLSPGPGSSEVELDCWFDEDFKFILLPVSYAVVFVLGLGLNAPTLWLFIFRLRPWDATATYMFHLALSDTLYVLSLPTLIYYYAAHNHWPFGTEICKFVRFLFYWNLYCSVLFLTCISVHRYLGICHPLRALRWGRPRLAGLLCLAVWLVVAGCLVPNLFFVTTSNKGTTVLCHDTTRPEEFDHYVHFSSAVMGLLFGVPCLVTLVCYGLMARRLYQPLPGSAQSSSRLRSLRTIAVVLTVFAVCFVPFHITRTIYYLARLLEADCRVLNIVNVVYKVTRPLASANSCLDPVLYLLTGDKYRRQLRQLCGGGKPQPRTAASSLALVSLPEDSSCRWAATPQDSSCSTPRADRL

P2Y purinoceptor 6 = P2Y purinoceptor 6 (Homo sapiens, UniProt Q15077); assay: Agonist activity evaluated as change in the level of cytosolic calcium in 1321N astrocytoma cells infected with a retrovirus encoding the human P2Y6 receptor
P2Y purinoceptor 6, sequence (Q15077 whole entry): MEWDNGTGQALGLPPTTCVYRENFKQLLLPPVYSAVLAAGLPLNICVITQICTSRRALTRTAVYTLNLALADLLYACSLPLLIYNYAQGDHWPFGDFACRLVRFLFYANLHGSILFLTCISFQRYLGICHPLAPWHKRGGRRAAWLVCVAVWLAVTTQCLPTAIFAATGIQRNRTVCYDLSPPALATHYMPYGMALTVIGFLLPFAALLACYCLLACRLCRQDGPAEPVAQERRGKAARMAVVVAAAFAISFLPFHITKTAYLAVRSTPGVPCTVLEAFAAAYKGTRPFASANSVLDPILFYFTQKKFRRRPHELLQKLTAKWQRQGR
How it was run: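 Cells grown to confluence, then loaded with Fluo-3 AM (2.5 μM final) for 60 min at 25 °C in buffer (mM: KCl 10.0, NaCl 118, CaCl2 2.5, MgCl2 1.0, HEPES 20, glucose 10; pH 7.4). Dye washed off. Activation read as change in fluorescence intensity on FLIPR (cytosolic calcium mobilization). Agonist potency given as EC50.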

P2Y purinoceptor 2 [2] = molecular target: T2, P2Y purinoceptor 2 (Homo sapiens, UniProt P41231); assay: Agonist activity evaluated as change in the level of cytosolic calcium in 1321N astrocytoma cells infected with a retrovirus encoding the human P2Y2 receptor
T2 sequence (P41231 whole entry): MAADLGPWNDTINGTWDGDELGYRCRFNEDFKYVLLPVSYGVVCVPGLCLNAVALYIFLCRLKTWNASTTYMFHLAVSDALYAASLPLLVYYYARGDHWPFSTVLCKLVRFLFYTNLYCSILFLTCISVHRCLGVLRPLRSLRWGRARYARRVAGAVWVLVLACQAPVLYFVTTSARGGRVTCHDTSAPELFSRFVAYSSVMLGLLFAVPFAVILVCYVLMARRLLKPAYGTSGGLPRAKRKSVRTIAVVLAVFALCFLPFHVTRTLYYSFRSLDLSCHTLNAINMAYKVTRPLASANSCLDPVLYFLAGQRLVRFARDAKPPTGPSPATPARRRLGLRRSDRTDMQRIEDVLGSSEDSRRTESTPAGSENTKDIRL

P2Y purinoceptor 4 [3] = molecular target: T1, P2Y purinoceptor 4; assay: Agonist activity evaluated as change in the level of cytosolic calcium in 1321N astrocytoma cells infected with a retrovirus encoding the human P2Y4 receptor at 100 uM; IA is inactive
P2Y purinoceptor 2 [4] = molecular target: T2, P2Y purinoceptor 2; assay: Agonist activity evaluated as change in the level of cytosolic calcium in 1321N astrocytoma cells infected with a retrovirus encoding the human P2Y2 receptor at 100 uM; IA is inactive

P2Y purinoceptor 1, sequence (P47900 whole entry): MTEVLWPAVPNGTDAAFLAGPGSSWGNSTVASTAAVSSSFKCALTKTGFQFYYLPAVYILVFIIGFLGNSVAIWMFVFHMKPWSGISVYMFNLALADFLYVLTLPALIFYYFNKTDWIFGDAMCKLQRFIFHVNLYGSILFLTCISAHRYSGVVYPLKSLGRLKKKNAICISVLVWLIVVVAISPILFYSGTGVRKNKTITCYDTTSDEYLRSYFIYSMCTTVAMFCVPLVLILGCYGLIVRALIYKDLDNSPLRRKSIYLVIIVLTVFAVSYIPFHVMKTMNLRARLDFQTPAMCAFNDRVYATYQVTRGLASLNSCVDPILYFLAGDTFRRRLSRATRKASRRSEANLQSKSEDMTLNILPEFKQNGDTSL

| Compound | EC50 (P2Y purinoceptor 1) | EC50 (P2Y purinoceptor 4 [1]) | EC50 (P2Y purinoceptor 6) | EC50 (P2Y purinoceptor 2 [2]) | EC50 (P2Y purinoceptor 4 [3]) | EC50 (P2Y purinoceptor 2 [4]) |
| --- | --- | --- | --- | --- | --- | --- |
| O=c1ccn([C@@H]2O[C@H](COP(=O)(O)OP(=O)(O)OP(=O)(O)OP(=O)(O)OC[C@@H]3O[C@H](n4ccc(=O)[nH]c4=O)[C@@H](O)[C@H]3O)[C@@H](O)[C@H]2O)c(=O)[nH]1 | Not Active | 0.4 µM | 20 µM | – | – | – |
| O=c1ccn([C@@H]2O[C@H](COP(=O)(O)OP(=O)(O)OP(=O)(O)OC[C@@H]3O[C@H](n4ccc(=O)[nH]c4=O)[C@@H](O)[C@H]3O)[C@@H](O)[C@H]2O)c(=O)[nH]1 | Not Active | > 100 µM | 0.2 µM | 22 µM | – | – |
| O=c1ccn([C@@H]2O[C@H](COP(=O)(O)OP(=O)(O)OP(=O)(O)OP(=O)(O)OP(=O)(O)OC[C@@H]3O[C@H](n4ccc(=O)[nH]c4=O)[C@@H](O)[C@H]3O)[C@@H](O)[C@H]2O)c(=O)[nH]1 | Not Active | > 20 µM | > 30 µM | 5.6 µM | – | – |
| O=c1ccn([C@@H]2O[C@H](COP(=O)(O)OP(=O)(O)OP(=O)(O)OP(=O)(O)OP(=O)(O)OP(=O)(O)OP(=O)(O)OC[C@@H]3O[C@H](n4ccc(=O)[nH]c4=O)[C@@H](O)[C@H]3O)[C@@H](O)[C@H]2O)c(=O)[nH]1 | Not Active | > 30 µM | > 100 µM | 8.4 µM | – | – |
| O=c1ccn([C@@H]2O[C@H](COP(=O)(O)OP(=O)(O)O)[C@@H](O)[C@H]2O)c(=O)[nH]1 [URIDINE_DIPHOSPHATE] | Not Active | – | 0.1 µM | > 10 µM | Not Active | – |
| O=c1ccn([C@@H]2O[C@H](COP(=O)(O)OP(=O)(O)OP(=O)(O)O)[C@@H](O)[C@H]2O)c(=O)[nH]1 [URIDINE TRIPHOSPHATE] | Not Active | 0.1 µM | > 10 µM | 0.03 µM | – | – |
| O=c1ccn([C@@H]2O[C@H](COP(=O)(O)OP(=O)(O)OC[C@@H]3O[C@H](n4ccc(=O)[nH]c4=O)[C@@H](O)[C@H]3O)[C@@H](O)[C@H]2O)c(=O)[nH]1 | Not Active | – | > 30 µM | – | Not Active | Not Active |
| O=c1ccn([C@@H]2O[C@H](COP(=O)(O)OP(=O)(O)OP(=O)(O)OP(=O)(O)OP(=O)(O)OP(=O)(O)OC[C@@H]3O[C@H](n4ccc(=O)[nH]c4=O)[C@@H](O)[C@H]3O)[C@@H](O)[C@H]2O)c(=O)[nH]1 | Not Active | > 30 µM | > 30 µM | 9.8 µM | – | – |

Source: ChEMBL document CHEMBL1133995, “Synthesis and P2Y receptor activity of a series of uridine dinucleoside 5'-polyphosphates” (Bioorg Med Chem Lett, 2001)
